High-throughput results from PubChem BioAssay.
RORA inh: inhibitors of human nuclear receptor RORA; P35398; CHO-K1 Gal4-RORA LBD luciferase reporter, luminescence; inhibition, % at 10 µM; actives 0.43% (n = 65,000); AID 561;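 active means inhibition above the mean of all tested compounds plus 3 SD, cut at about 52% in these data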;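 further: 0% = RORA-transfected cells with DMSO and 100% = mock-transfected cells lacking RORA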
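test system = CHO-K1 Gal4-RORA LBD luciferase reporter cells | dosing = 10 µM single point | times = 20 h compound treatment, 37 °C | signal = luciferase luminescence | read-out = % inhibition of basal luciferase versus +RORA/-RORA DMSO controls | benchmarks = mock-transfected cells as 100%, +RORA DMSO cells as 0% | replicates = tested once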
An asterisk follows results filed as active. The entries come from a sample that favours hits as a whole.

SMILES	RORA inh
CCn1nc(-c2ccccc2)nc2c(=O)n(C)c(=O)nc1-2	93.1*
O=C(C1CCCO1)N1CCC2(CC1)OCCO2 (stereo unspecified)	16.0
CC(C(=O)N1CCC2(CC1)OCCO2)C1Sc2ccccc2NC1=O (stereo unspecified)	10.5
Cn1ncnc2c(=O)n(C)c(=O)nc1-2	97.5*
O=C(C1CC(c2ccc(Cl)c(Cl)c2)=NO1)N1CCC2(CC1)OCCO2 (stereo unspecified)	-73.2
Cc1ccc(S(=O)(=O)N(C)CCCC(=O)N2CCN(c3ccccn3)CC2)cc1	13.3
CC[C@@H]1C(=O)OC[C@@H]1Cc1cncn1C	8.7
O=C1NC(=O)C(CCc2ccncc2)(C2CCCCC2)C(=O)N1	2.2
CCOC(=O)N(CC)c1ccc(C(O)(C(=O)OC)C(F)(F)F)cc1 (stereo unspecified)	4.7
O=C(CN1C2CCC1CC(O)(c1cccnc1)C2)Nc1ccc2c(c1)OCO2 (stereo unspecified)	-3.4
